# Measured values: ChEMBL document CHEMBL1671818, “Screening multicomponent reactions for X-linked inhibitor of apoptosis-baculoviral inhibitor of apoptosis protein repeats domain binder” (J Med Chem, 2011)
# Key:
# [1] = target: T1, E3 ubiquitin-protein ligase XIAP (Homo sapiens, UniProt P98170); assay: Inhibition of XIAP-Bir3 domain at 100 uM by TR-FRET assay
# Outline: (§1)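 TR-FRET displacement. BIR3 protein (10 nM) and biotin-lc-GGIPVA SMAC peptide (10 nM) mixed with compound in DMSO, 1 h at 4 °C. Eu-antibody conjugate (5 nM) and APC-streptavidin (2 nM) then added, incubated overnight at 4 °C. Excitation 340 nm, emission 665 nm. Screen at 100, 10, 1 and 0.1 μM; actives run as 6–7-point dilutions in duplicate.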
# [2] = target: T1, E3 ubiquitin-protein ligase XIAP; assay: Inhibition of XIAP-Bir3 domain at 10 uM by TR-FRET assay; outline: as §1
# MDA-MB-231 = assay: Cytotoxicity against human ER-negative MDA-MB-231 cells assessed as cell viability after 72 hrs; assay type: functional, cell-based; conditions: MDA-MB-231, 72 h
# Outline: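 MDA-MB-231 (ER-negative) kept in DMEM + 10% FBS at 37 °C, 5% CO2. Seeded at 5000 cells/well and left overnight, then exposed for 72 h to a range of compound concentrations in serum-free DMEM (final DMSO 0.1%). Viability read by ATPlite one-step luminescence, four replicates. IC50 obtained by curve fitting.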
# Jurkat = assay: Cytotoxicity against human Jurkat cells assessed as cell viability; assay type: functional, cell-based
# [3] = target: T1, E3 ubiquitin-protein ligase XIAP; assay: Inhibition of XIAP-Bir3 domain by NMR titration
# Outline: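 NMR Kd. 1H chemical-shift changes of resolved BIR3 resonances (BIR3 at 100 μM) followed across ligand concentrations, at least six points. Kd from a nonlinear least-squares fit of fractional bound population versus total ligand, single-site model. 2D [15N,1H]HSQC acquired at 300 K.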
# [4] = target: T1, E3 ubiquitin-protein ligase XIAP; assay: Inhibition of XIAP-Bir3 domain by calorimetric titration assay
# Outline: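 ITC at 25 °C. Purified XIAP BIR3 (100 μM) in the cell, compound (1 mM) in the syringe, both in degassed PBS pH 7.4. Blank-subtracted, normalized heats fitted to a single-site model; Kd taken as 1/Ka.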
# [5] = target: T1, E3 ubiquitin-protein ligase XIAP; assay: Inhibition of XIAP by FP assay
# [6] = target: T1, E3 ubiquitin-protein ligase XIAP; assay: Inhibition of XIAP by FRET assay; outline: as §1
# RPMI-8226 = assay: Cytotoxicity against human RPMI8226 cells assessed as cell viability; assay type: functional, cell-based
# T1 sequence (P98170 whole entry, the tested form may be a part): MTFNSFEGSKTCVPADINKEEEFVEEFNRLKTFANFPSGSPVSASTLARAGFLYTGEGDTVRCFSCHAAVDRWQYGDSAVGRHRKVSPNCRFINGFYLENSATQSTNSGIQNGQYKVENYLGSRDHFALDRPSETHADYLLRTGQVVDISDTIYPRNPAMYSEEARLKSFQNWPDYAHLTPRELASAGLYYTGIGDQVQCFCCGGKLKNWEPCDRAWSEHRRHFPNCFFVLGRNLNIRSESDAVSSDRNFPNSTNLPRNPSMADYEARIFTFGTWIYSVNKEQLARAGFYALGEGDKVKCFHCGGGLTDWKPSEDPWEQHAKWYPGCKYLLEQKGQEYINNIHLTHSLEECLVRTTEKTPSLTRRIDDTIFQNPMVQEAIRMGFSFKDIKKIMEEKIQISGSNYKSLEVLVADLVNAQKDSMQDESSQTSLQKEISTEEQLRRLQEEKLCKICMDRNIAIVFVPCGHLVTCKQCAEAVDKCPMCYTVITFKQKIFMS
inhibition [1],inhibition [2],Structure (SMILES),IC50 (MDA-MB-231),also measured
83.2%,15.8%,CC(C)[C@H](NC(=O)[C@H](C)N)C(=O)N1C(C(=O)NC(c2ccccc2)c2ccccc2)CSC1(C)C (stereo in doubt; 9) [listing 1 of 2 here],,
,,CC(C)[C@H](NC(=O)[C@H](C)N)C(=O)N1C(C(=O)NC(c2ccccc2)c2ccccc2)CSC1(C)C (stereo in doubt; 9) [listing 2 of 2 here],> 50 µM,
,,COc1ccc(CCN2CCC[C@H]2CN(C(=O)Nc2ccccc2)[C@@H](CNC(=O)Nc2ccccc2)CC2CCCCC2)cc1,,IC50 (Jurkat): 5 µM
82.5%,15.6%,CC(C)[C@H](NC(=O)[C@H](C)N)C(=O)N1CCCN(C2CCCCC2)CC1C(=O)NC(c1ccccc1)c1ccccc1 (stereo partly specified),> 50 µM,
,,CC(C)[C@H](NC(=O)[C@H](C)N)C(=O)N1CCN(Cc2ccccc2)CC1C(=O)NC(c1ccccc1)c1ccccc1 (stereo partly specified),31 µM,
97.2%,58%,CC(C)C(NC(=O)[C@H](C)N)c1nc(C(=O)NCc2ccccc2)c(-c2ccccc2)s1 (stereo partly specified),> 50 µM,
96.9%,77.2%,CCN1CCN(C(=O)[C@@H](NC(=O)[C@H](C)N)C(C)C)C(C(=O)NC(c2ccccc2)c2ccccc2)C1 (stereo partly specified),> 50 µM,Kd [3]: 27.7 µM; Kd [4]: 21.6 µM
,,CN[C@@H](C)C(=O)NC1CCC[C@H]2[C@@H](Cc3ccccc3)C[C@@H](C(=O)N[C@@H]3CCCc4ccccc43)N2C1=O (stereo partly specified),0.026 µM,Kd [5]: 0.031 µM
83.6%,16.7%,CC(C)[C@H](NC(=O)[C@H](C)N)C(=O)N1C(C(=O)NC(c2ccccc2)c2ccccc2)CSC1(C)C (stereo in doubt),,
23.4%,19.9%,CC(C)C(NC(=O)[C@H](C)N)c1nc(C(=O)NCc2ccccc2)cs1 (stereo partly specified),> 50 µM,
20.7%,15%,CC(C)[C@H](NC(=O)[C@H](C)N)C(O)c1nnnn1CCc1ccccc1 (stereo partly specified),> 50 µM,
,,CN[C@@H](C)C(=O)NC1CCC[C@H]2SC[C@@H](C(=O)Nc3cc(C)nn3-c3ccccc3)N2C1=O (stereo partly specified),2 µM,
,,CN[C@@H](C)C(=O)N[C@H](C(=O)N1CC[C@H]2CN(CCc3ccccc3)CC[C@H]21)C1CCCCC1,,IC50 [6]: 0.28 µM; IC50 (RPMI-8226): 30 µM
97.1%,67.4%,"CC(C)[C@H](NC(=O)[C@H](C)N)C(=O)N1C(C(=O)NC(c2ccccc2)c2ccccc2)CSC1(C)C (single isomer, unassigned; diastereomer A)",,
